Measured values reported in ChEMBL document CHEMBL4680121, “Development of (4-methoxyphenyl)-1H-tetrazol-5-amine regioisomers as a new class of selective antitubercular agents” (Eur J Med Chem, 2020).
Values after ≈ are worked out from the molar mass of the structure shown.

How the values were obtained:
[1] = tested on: Mycobacterium tuberculosis; experiment: Antitubercular activity against Mycobacterium tuberculosis H37Rv ATCC 25618 assessed as isoniazid MIC incubated for 14 days in presence of isoniazid by MABA method; type: functional; conditions: H37Rv ATCC 25618, 336 h, time 14 day
Method in brief: (§1)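 In Middlebrook 7H9 with 10% OADC, the reference drug (INH, RMP, SM or EMB) at 1 to 1/32 of its MIC alone was mixed with the test derivative fixed at 1/2 its MIC. 4 ml samples were inoculated with McFarland 1 suspension and incubated 14 days at 37 °C. MIC is the lowest drug concentration in combination that inhibited growth.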

[2] = tested on: Mycobacterium tuberculosis; experiment: Antitubercular activity against Mycobacterium tuberculosis Spec.192 assessed as rifampicin MIC incubated for 14 days in presence of rifampicin by MABA method; type: functional; conditions: Mycobacterium tuberculosis, 192, 336 h; time 14 day; method in brief: as §1
[3] = tested on: Mycobacterium tuberculosis; experiment: Antitubercular activity against Mycobacterium tuberculosis H37Rv ATCC 25618 assessed as fractional inhibitory concentration index incubated for 14 days in presence of 1/2 x MIC rifampicin by MABA method; type: functional; conditions: time 14 day
Method in brief: (§2)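 Interaction analysis in Middlebrook 7H9 with 10% OADC. Combination MICs came from mixing the derivative (1 to 1/32 MIC) with the reference drug at 1/2 MIC, and the reverse, after 14 days at 37 °C with McFarland 1 inoculum. FICI was calculated from the combination MIC values and the MICs alone.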

[4] = tested on: Mycobacterium tuberculosis; experiment: Antitubercular activity against Mycobacterium tuberculosis Spec.192 assessed as fractional inhibitory concentration index in presence of 1/2 x MIC isoniazid incubated for 14 days by MABA method; type: functional; conditions: time 14 day; method in brief: as §2
HaCaT = experiment: Cytotoxicity against human HaCaT cells assessed as reduction in cell viability measured after 72 hrs by MTT assay; type: cell-based
Method in brief: (§3)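 MTT viability assay on cells grown in DMEM with 10% heat-inactivated FBS, penicillin/streptomycin and 20 mM HEPES at 37 °C/5% CO2. Cells were seeded at 1×10^4 per well and allowed to adhere for 24 h, then the medium was refreshed. Compounds were added at 20–140 μM for 72 h at 37 °C, followed by MTT (0.5 mg/mL in serum-free medium) for 4 h. Untreated cells served as control. IC50 is the concentration giving 50% growth inhibition versus control.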

Mycobacterium xenopi = experiment: Antibacterial activity against Mycobacterium xenopi assessed as inhibition of microbial growth incubated for 1 week by MABA method; type: functional; conditions: 168 h, time 1 weeks
Method in brief: (§4)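 Microplate Alamar Blue assay using two-fold serial microdilution in Middlebrook 7H9 broth with 10% OADC, compounds 0.125–512 µg/ml from DMSO stocks. Inoculum came from fresh LJ culture, was adjusted to McFarland 1 and diluted 1:20. Plates were incubated 1 week at 37 °C, Alamar blue was added and plates were re-incubated 24 h. MIC was the lowest concentration preventing the blue-to-pink change. Each plate carried growth and sterile controls.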

Escherichia coli = experiment: Antibacterial activity against Escherichia coli ATCC 25922 assessed as bacterial growth inhibition measured after 18 hrs by two-fold serial microdilution method; type: functional
Method in brief: (§5)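 Two-fold serial broth microdilution in MH II medium following modified CLSI procedures. Compounds were dissolved in DMSO and diluted in medium to at most 1% solvent, tested from 0.03125 to 512 μg/ml. Final inoculum 10^6 CFU/ml. MIC was taken as the lowest concentration with no visible growth after 18 h at 35 °C.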

[5] = tested on: Mycobacterium tuberculosis; experiment: Antitubercular activity against Mycobacterium tuberculosis H37Rv ATCC 25618 assessed as fractional inhibitory concentration index incubated for 14 days in presence of 1/2 x MIC streptomycin by MABA method; type: functional; conditions: time 14 day; method in brief: as §2
Klebsiella pneumoniae = experiment: Antibacterial activity against Klebsiella pneumoniae ATCC 10031 assessed as bacterial growth inhibition measured after 18 hrs by two-fold serial microdilution method; type: functional; method in brief: as §5
[6] = tested on: Mycobacterium tuberculosis; experiment: Antitubercular activity against Mycobacterium tuberculosis Spec.192 assessed as reduction in bacterial growth incubated for 14 days in presence of 1/2 x MIC ethambutol by MABA method; type: functional; conditions: Mycobacterium tuberculosis, 192, 336 h; time 14 day
Method in brief: (§6)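 Checkerboard-type combination in Middlebrook 7H9 with 10% OADC. The test derivative at 1 to 1/32 of its MIC alone was mixed with the reference drug fixed at 1/2 its MIC. 4 ml samples were inoculated with McFarland 1 suspension and incubated 14 days at 37 °C. MIC is the lowest derivative concentration in combination that inhibited growth in liquid medium.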

V79 [7] = experiment: Cytotoxicity against Chinese Hamster V79 cells assessed as reduction in cell viability measured after 72 hrs by MTT assay; type: cell-based; conditions: Cricetulus griseus, V79, 72 h; method in brief: as §3
[8] = tested on: Mycobacterium tuberculosis; experiment: Antitubercular activity against Mycobacterium tuberculosis Spec.192 assessed as fractional inhibitory concentration index in presence of 1/2 x MIC rifampicin incubated for 14 days by MABA method; type: functional; conditions: time 14 day; method in brief: as §2
[9] = tested on: Mycobacterium intracellulare; experiment: Antimycobacterial activity against Mycobacterium intracellulare assessed as inhibition of microbial growth incubated for 1 week by MABA method; type: functional; conditions: 168 h, time 1 weeks; method in brief: as §4
V79 [10] = experiment: Cytotoxicity against Chinese Hamster V79 cells assessed as reduction in cell viability at 100 uM measured after 72 hrs by MTT assay; type: cell-based, Cricetulus griseus; conditions: v79, 72 h; method in brief: as §3
A549 = experiment: Cytotoxicity against human A549 cells assessed as LDH release at 100 uM incubated for 72 hrs by LDH assay; type: cell-based; conditions: a549, 72 h
Method in brief: (§7)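 LDH release measured with a kit after 72 h exposure to 100 μM compound. Cells were seeded at 1×10^4 per well in DMEM or EMEM with 2% FBS. Absorbance was read at 490 nm. Release (%) = (A sample − A low control)/(A high control − A low control) × 100, with the Triton X-100 (1%) control taken as 100% release. Values are mean ± SD of three independent experiments run in triplicate.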

Caco-2 = experiment: Cytotoxicity against human Caco-2 cells assessed as LDH release at 100 uM incubated for 72 hrs by LDH assay; type: cell-based; conditions: caco-2, 72 h; method in brief: as §7
[11] = tested on: Mycobacterium tuberculosis; experiment: Antitubercular activity against Mycobacterium tuberculosis Spec.192 assessed as fractional inhibitory concentration index in presence of 1/2 x MIC ethambutol incubated for 14 days by MABA method; type: functional; conditions: time 14 day; method in brief: as §2
[12] = tested on: Mycobacterium tuberculosis; experiment: Antitubercular activity against Mycobacterium tuberculosis H37Rv ATCC 25618 assessed as reduction in bacterial growth incubated for 14 days in presence of 1/2 x MIC isoniazid by MABA method; type: functional; conditions: H37Rv ATCC 25618, 336 h, time 14 day; method in brief: as §6
[13] = tested on: Mycobacterium tuberculosis; experiment: Antitubercular activity against Mycobacterium tuberculosis Spec.192 assessed as isoniazid MIC incubated for 14 days in presence of isoniazid by MABA method; type: functional; conditions: Mycobacterium tuberculosis, 192, 336 h; time 14 day; method in brief: as §1
[14] = tested on: Staphylococcus epidermidis; experiment: Antibacterial activity against Staphylococcus epidermidis ATCC 12228 assessed as bacterial growth inhibition measured after 18 hrs by two-fold serial microdilution method; type: functional; method in brief: as §5
[15] = tested on: Mycobacterium tuberculosis; experiment: Antitubercular activity against Mycobacterium tuberculosis Spec.192 assessed as streptomycin MIC incubated for 14 days in presence of streptomycin by MABA method; type: functional; conditions: Mycobacterium tuberculosis, 192, 336 h; time 14 day; method in brief: as §1
[16] = tested on: Mycolicibacterium fortuitum; experiment: Antibacterial activity against Mycobacterium fortuitum assessed as inhibition of microbial growth incubated for 1 week by MABA method; type: functional; conditions: 168 h, time 1 weeks; method in brief: as §4
Mycobacterium kansasii = experiment: Antibacterial activity against Mycobacterium kansasii assessed as inhibition of microbial growth incubated for 1 week by MABA method; type: functional; conditions: 168 h, time 1 weeks; method in brief: as §4

## COc1ccc(-n2nnnc2Nc2cccc(Br)c2)cc1
[1]
  MIC: 0.5 µg/mL
[2]
  MIC: 0.25 µg/mL
[3]
  fractional inhibitory concentration index (FICI): 0.5
[4]
  fractional inhibitory concentration index (FICI): 4.125
HaCaT
  IC50: 138 µM
Mycobacterium xenopi
  MIC: > 512 µg/mL
Escherichia coli
  MIC: > 256 µg/mL
[5]
  fractional inhibitory concentration index (FICI): 0.5
Klebsiella pneumoniae
  MIC: > 256 µg/mL
[6]
  MIC: 0.5 µg/mL
V79 [7]
  IC50: 241 µM
[8]
  fractional inhibitory concentration index (FICI): 0.5
[9]
  MIC: 128 µg/mL
V79 [10]
  Activity: Non-Toxic
A549
  Activity: Non-Toxic
Caco-2
  Activity: < 17%
[11]
  fractional inhibitory concentration index (FICI): 0.75
[12]
  MIC: 0.25 µg/mL
[13]
  MIC: 0.5 µg/mL
[14]
  MIC: > 256 µg/mL
[15]
  MIC: 0.25 µg/mL
[16]
  MIC: 256 µg/mL
Mycobacterium kansasii
  MIC: 512 µg/mL

## COc1ccc(-n2nnnc2Nc2ccc(Br)cc2)cc1
[1]
  MIC: 0.5 µg/mL
[2]
  MIC: 0.25 µg/mL
[3]
  fractional inhibitory concentration index (FICI): 0.5
[4]
  fractional inhibitory concentration index (FICI): 4.125
HaCaT
  IC50: 131 µM
Mycobacterium xenopi
  MIC: 256 µg/mL
Escherichia coli
  MIC: > 256 µg/mL
[5]
  fractional inhibitory concentration index (FICI): 0.375
Klebsiella pneumoniae
  MIC: > 256 µg/mL
[6]
  MIC: 0.25 µg/mL
V79 [7]
  IC50: 212 µM
[8]
  fractional inhibitory concentration index (FICI): 0.5
[9]
  MIC: 128 µg/mL
V79 [10]
  Activity: Non-Toxic
A549
  Activity: Non-Toxic
Caco-2
  Activity: Non-Toxic
[11]
  fractional inhibitory concentration index (FICI): 0.625
[12]
  MIC: 0.25 µg/mL
[13]
  MIC: 0.5 µg/mL
[14]
  MIC: 256 µg/mL (≈ 739 µM)
[15]
  MIC: 0.25 µg/mL
[16]
  MIC: > 512 µg/mL
Mycobacterium kansasii
  MIC: 512 µg/mL
